A short description of data set [1]: Volume of distribution in Sprague-Dawley rat at 1 mg/kg, iv by LC-MS/MS analysis. It counts as ADME, organism-based. Further details: dose 1 mg/kg, route intravenous. The following applies: in vivo.
Data set [2] in a line: Cmax in Sprague-Dawley rat at 1 mg/kg, iv by LC-MS/MS analysis. It counts as ADME, organism-based. Further details: dose 1 mg/kg, route intravenous. The following applies: in vivo.
A short description of data set [3]: Half life in Sprague-Dawley rat at 1 mg/kg, iv by LC-MS/MS analysis. The format is ADME, organism-based. Details: dose 1 mg/kg, route intravenous. Particulars: in vivo.
Data set [4] deals with CYP3A4 (Homo sapiens, UniProt P08684). As to the kind of experiment: Inhibition of CYP3A4 (unknown origin)-mediated midazolam hydroxylation to 1'-Hydroxymidazolam at 10 uM relative to control. The format is ADME. Particulars: probe midazolam.
The subject of data set [5] is Rattus norvegicus. Briefly: AUC in Sprague-Dawley rat at 1 mg/kg, iv by LC-MS/MS analysis. The format is ADME, organism-based, Plasma. Further details: dose 1 mg/kg, route intravenous. Particulars: in vivo.
Data set [6] deals with T1, CYP1A2 (Homo sapiens, UniProt P05177).
T1 sequence (P05177 whole entry): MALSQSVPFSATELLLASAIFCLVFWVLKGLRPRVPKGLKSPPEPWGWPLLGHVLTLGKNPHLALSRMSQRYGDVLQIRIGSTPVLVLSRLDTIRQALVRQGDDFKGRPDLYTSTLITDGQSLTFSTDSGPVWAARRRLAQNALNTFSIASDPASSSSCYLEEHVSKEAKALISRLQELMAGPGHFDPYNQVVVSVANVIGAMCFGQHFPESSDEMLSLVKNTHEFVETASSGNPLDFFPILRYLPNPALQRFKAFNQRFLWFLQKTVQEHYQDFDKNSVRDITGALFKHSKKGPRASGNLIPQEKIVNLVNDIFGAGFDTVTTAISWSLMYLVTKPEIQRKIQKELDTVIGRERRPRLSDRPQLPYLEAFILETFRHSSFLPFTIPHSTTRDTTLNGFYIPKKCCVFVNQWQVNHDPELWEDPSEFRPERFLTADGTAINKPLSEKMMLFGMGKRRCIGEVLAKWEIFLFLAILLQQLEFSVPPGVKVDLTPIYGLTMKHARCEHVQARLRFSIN
Briefly: Inhibition of CYP1A2 (unknown origin)-mediated phenaceten demethylation to acetaminophen at 10 uM relative to control. It counts as ADME. The following applies: probe phenacetin (printed: phenaceten).

The nature of data set [7]: Inhibition of ROCK-mediated myosin light chain bisphosphorylation in rat A7R5 cells after 1 hr by fluorescence assay in presence of L-alpha-lysophosphatidic acid. It counts as cell-based. The gist of the method: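 A7r5 cells in 20% FBS DMEM, plated 5000/well overnight, serum-starved 4 h in 0.05% FBS DMEM; compound 13333 nM to 18 nM final for 1 h, then 10 μM LPA 10 min; fixed, permeabilized, anti-ppMLC plus IR800 secondary; infrared scan, ppMLC signal normalized to TO-PRO-3 nuclear signal. IC50 as mean of two or more experiments.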

Data set [8] concerns the target CYP2D6 (Homo sapiens, UniProt P10635). Briefly: Inhibition of CYP2D6 (unknown origin)-mediated bufuralol hydroxylation to 4'-Hydroxybufuralol at 10 uM relative to control. It counts as ADME. Particulars: probe bufuralol.
The target of data set [9] is Rho-associated protein kinase 1 (Homo sapiens, UniProt Q13464). Briefly: Inhibition of ROCK1 (unknown origin) after 4 hrs by HTRF assay. In general terms: TR-FRET usually uses a lanthanide donor and a delayed reading to cut background.
A short description of data set [10]: Half life in human liver microsomes. It counts as ADME, Microsome. (Liver microsomes are vesicles of endoplasmic reticulum, rich in cytochrome P450 enzymes.)
Data set [11] is described as follows: Inhibition of PKA (unknown origin) after 70 mins by luminescence assay. Details: species or system Homo sapiens.
Data set [12] deals with CYP2C9 (Homo sapiens, UniProt P11712). Briefly: Inhibition of CYP2C9 (unknown origin)-mediated tolbutamide hydroxylation to hydroxy tolbutamide at 10 uM relative to control. The format is ADME. Particulars: probe tolbutamide.
Data set [13] has as its target Rho-associated protein kinase 2 (Homo sapiens, UniProt O75116). Briefly: Inhibition of ROCK2 (unknown origin) after 4 hrs by HTRF assay.
Data set [14] is described as follows: Oral bioavailability in Sprague-Dawley rat at 2 mg/kg by LC-MS/MS analysis. It counts as ADME, organism-based. The following applies: in vivo.

Sequence of CYP2C9 (P11712 whole entry): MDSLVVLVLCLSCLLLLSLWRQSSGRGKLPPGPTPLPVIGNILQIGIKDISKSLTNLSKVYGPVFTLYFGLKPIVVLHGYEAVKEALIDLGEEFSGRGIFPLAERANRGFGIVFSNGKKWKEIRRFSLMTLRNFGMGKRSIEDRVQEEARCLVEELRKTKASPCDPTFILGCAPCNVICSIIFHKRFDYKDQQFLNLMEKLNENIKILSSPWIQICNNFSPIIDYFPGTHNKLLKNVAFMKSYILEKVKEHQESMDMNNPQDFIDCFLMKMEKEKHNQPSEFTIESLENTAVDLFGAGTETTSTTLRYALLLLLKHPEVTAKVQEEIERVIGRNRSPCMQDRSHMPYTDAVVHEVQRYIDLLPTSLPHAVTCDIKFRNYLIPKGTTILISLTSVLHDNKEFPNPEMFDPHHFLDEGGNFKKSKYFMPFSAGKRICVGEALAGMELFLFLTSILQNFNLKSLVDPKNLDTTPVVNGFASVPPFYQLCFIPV
Sequence of Rho-associated protein kinase 1 (Q13464 whole entry): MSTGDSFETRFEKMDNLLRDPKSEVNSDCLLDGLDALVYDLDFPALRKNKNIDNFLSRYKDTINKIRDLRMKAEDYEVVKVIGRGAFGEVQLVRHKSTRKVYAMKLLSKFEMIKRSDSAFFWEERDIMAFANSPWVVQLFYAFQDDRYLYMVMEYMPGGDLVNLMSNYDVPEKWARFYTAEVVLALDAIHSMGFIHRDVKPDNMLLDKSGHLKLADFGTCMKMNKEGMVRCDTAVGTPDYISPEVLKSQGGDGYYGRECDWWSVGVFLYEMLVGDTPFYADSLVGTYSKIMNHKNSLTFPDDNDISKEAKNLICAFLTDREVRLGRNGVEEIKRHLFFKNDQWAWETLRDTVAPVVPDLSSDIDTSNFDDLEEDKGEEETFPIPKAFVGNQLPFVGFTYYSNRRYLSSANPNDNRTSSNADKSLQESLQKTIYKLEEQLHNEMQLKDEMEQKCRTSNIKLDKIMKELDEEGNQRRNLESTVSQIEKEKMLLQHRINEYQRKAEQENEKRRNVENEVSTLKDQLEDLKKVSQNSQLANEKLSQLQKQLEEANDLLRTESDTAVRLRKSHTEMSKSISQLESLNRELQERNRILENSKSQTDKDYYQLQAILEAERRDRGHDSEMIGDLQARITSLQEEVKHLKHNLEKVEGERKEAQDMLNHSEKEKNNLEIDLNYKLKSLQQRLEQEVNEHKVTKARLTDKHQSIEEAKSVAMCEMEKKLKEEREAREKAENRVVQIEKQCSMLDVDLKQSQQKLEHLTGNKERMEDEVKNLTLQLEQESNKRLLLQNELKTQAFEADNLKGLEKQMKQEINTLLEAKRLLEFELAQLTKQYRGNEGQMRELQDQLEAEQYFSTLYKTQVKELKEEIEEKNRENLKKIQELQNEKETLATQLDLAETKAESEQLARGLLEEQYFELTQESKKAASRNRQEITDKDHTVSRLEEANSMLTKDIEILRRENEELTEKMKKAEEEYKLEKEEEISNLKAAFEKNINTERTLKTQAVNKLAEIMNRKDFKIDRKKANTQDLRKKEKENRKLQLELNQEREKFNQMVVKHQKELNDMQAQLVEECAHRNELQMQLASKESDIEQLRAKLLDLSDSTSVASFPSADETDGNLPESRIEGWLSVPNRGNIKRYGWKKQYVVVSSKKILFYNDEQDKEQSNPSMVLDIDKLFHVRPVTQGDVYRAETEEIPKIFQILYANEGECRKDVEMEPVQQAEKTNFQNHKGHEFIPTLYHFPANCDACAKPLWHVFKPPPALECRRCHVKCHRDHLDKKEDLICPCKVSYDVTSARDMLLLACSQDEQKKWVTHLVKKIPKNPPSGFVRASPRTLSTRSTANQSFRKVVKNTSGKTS
Sequence of CYP3A4 (P08684 whole entry): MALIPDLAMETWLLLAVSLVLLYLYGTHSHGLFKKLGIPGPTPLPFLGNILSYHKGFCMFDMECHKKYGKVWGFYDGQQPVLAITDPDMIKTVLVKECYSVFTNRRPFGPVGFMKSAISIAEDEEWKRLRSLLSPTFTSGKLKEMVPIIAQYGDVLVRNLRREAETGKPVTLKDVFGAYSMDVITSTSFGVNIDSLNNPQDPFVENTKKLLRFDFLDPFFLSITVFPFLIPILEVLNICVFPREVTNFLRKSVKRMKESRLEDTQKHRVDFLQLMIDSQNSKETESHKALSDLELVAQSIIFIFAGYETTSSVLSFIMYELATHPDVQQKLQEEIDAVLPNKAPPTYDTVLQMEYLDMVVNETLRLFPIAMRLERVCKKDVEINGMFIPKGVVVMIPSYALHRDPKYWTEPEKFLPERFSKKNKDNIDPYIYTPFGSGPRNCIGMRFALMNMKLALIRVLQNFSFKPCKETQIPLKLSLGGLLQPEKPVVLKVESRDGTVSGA
Sequence of Rho-associated protein kinase 2 (O75116 whole entry): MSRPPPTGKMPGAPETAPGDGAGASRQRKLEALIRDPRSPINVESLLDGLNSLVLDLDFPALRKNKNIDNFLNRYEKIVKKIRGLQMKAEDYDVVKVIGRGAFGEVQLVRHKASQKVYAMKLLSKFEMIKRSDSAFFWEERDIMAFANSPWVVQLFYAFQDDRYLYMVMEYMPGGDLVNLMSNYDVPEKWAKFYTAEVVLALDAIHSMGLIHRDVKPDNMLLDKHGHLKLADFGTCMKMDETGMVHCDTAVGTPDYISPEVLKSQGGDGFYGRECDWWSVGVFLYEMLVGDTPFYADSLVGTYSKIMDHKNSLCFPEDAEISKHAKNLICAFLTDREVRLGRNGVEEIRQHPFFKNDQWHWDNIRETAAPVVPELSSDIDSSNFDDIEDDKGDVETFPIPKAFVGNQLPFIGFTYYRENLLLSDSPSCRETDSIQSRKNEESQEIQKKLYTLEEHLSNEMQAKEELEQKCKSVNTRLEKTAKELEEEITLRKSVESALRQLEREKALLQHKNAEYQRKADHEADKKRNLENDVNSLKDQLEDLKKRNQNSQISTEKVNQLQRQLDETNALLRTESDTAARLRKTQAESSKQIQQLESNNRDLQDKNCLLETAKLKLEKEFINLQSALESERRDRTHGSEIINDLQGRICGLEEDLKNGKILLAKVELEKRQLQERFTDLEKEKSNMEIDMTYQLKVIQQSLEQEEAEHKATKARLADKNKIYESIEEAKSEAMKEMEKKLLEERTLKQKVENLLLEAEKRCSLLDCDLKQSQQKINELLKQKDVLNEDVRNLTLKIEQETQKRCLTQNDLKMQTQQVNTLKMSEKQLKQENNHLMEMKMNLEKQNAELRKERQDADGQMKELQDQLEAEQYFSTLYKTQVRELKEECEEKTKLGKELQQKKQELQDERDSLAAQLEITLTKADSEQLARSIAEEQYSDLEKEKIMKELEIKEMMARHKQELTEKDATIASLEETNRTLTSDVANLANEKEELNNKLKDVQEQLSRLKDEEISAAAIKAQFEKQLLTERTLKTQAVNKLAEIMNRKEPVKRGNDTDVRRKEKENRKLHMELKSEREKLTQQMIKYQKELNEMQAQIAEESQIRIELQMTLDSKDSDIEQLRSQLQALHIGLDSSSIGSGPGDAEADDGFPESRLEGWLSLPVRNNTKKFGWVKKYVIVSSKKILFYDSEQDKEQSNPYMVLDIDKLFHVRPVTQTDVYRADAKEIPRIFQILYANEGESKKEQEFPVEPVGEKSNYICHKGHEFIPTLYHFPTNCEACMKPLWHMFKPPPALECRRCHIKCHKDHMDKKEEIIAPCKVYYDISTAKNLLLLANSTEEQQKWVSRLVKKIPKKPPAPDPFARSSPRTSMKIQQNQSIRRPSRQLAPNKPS
Sequence of CYP2D6 (P10635 whole entry): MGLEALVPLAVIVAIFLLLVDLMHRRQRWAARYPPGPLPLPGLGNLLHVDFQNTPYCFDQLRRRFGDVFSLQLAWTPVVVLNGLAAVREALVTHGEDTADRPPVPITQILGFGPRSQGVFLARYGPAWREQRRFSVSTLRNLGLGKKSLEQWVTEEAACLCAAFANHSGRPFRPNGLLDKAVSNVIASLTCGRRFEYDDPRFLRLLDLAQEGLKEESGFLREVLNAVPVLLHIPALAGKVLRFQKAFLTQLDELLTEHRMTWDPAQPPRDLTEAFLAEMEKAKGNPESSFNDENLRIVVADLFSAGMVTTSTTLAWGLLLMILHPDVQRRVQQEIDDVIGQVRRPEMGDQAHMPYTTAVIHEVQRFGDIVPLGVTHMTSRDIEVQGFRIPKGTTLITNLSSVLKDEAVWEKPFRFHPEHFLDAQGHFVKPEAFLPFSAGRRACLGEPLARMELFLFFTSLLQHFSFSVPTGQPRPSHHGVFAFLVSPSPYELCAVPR

Regarding `O=C(Nc1ccc(-c2cn[nH]c2)cc1)N(CCO)Cc1ccccc1`, in data set [1], the distribution volume (Vd) (as a rule, the apparent volume that relates the amount in the body to the concentration in plasma or blood) amounted to 1.9 L/kg. For the same compound, in data set [2], the highest level (Cmax) was 1100 nM. For the same compound, the half-life (in general, how long it takes for the measured level to halve) is 1.9 h in data set [3] and more than 2 h in [10]. Also, the inhibition (as a rule, the drop in the measured response relative to a control, in per cent) at 10 µM in data set [4] stood at 15%; in data set [6] it was 9%; in data set [8] it was 29%; in data set [12], 93%. Moreover, the area under the curve (AUC) (as a rule, concentration integrated over time) in data set [5] worked out at 3.6 µM·h. For the same compound, the IC50 (usually the concentration that inhibits the measured activity by half) came out at 0.059 µM in [7], 0.033 µM in [9], 0.61 µM in [11] and 0.012 µM in data set [13]. The bioavailability (usually the share of a dose that reaches the circulation, judged against a reference dose that is usually intravenous) in [14] was 46%.

The values above are taken from ChEMBL document CHEMBL2331531, “Synthesis and biological evaluation of urea derivatives as highly potent and selective rho kinase inhibitors” (J Med Chem, 2013).
